The results in this text go back to ChEMBL document CHEMBL4837222, “Design and synthesis of novel benzothiophene analogs as selective estrogen receptor covalent antagonists against breast cancer” (Eur J Med Chem, 2021).

Series [1] deals with MCF7. The series is described as follows: Antiproliferative activity against human MCF7 cells assessed as reduction in cell growth incubated for 48 hrs by CCK8 assay. Particulars: MCF7, 48 h. Type of series: functional, cell-based. In outline:
(§1)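 CCK-8 viability assay. Cells seeded at 4000/well in 10% FBS medium for 24 h, then given compound diluted from DMSO stocks into 2% FBS medium at 100, 50, 25, 12.5, 6.25 and 3.125 µM (0.1% DMSO final). After 48 h, CCK-8 was added (0.5 mg/mL) for 2 h at 37 °C and OD450 read. Triplicates; IC50 fitted from mean viability.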

Series [2] deals with Ishikawa. The series is described as follows: Antiproliferative activity against human Ishikawa cells assessed as reduction in cell growth incubated for 48 hrs by CCK8 assay. Type of series: functional, cell-based. In outline: as §1
The test system of series [3] is MDA-MB-231. The series is described as follows: Antiproliferative activity against human MDA-MB-231 cells assessed as reduction in cell growth incubated for 48 hrs by CCK8 assay. Type of series: functional, cell-based. Particulars: MDA-MB-231, 48 h. In outline:
as §1

The subject of series [4] is MCF7. The series is described as follows: Potency index, ratio of raloxifene IC50 to test compound IC50 for human MCF7 cells assessed as reduction in cell growth incubated for 48 hrs by CCK8 assay. Type of series: functional.
Series [5] deals with Ishikawa. The series is described as follows: Potency index, ratio of raloxifene IC50 to test compound IC50 for human Ishikawa cells assessed as reduction in cell growth incubated for 48 hrs by CCK8 assay. Type of series: functional. A general note: Tetrazolium assays rely on reduction of a dye to a coloured formazan, in cell work by metabolically active cells.
Series [6] in a line: Half life in rat liver microsomes. Type of series: ADME, Microsome.
Series [7] is described as follows: Intrinsic clearance in rat. Type of series: ADME.
A short description of series [8]: Half life in rat plasma. Type of series: ADME, cell-free.
In series [9] the target is T1, Estrogen receptor (Homo sapiens) (UniProt P03372).
T1 sequence (whole entry): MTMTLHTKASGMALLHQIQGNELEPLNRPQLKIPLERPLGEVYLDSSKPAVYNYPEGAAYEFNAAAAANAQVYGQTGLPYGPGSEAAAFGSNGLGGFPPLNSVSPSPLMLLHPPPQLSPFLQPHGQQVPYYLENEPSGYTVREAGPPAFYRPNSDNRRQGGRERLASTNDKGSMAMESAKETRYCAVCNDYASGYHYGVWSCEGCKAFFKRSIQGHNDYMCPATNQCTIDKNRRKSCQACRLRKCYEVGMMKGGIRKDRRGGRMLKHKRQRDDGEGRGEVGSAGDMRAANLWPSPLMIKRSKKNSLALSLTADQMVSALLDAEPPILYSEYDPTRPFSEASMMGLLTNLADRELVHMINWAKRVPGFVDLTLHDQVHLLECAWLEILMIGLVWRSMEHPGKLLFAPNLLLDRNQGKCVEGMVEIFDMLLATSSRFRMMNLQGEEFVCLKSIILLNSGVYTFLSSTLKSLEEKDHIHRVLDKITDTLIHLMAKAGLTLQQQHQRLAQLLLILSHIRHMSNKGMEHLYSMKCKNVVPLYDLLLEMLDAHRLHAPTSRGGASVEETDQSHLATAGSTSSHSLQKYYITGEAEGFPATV
The series is described as follows: Covalent antagonist activity at ERalpha in human MCF7 cells assessed as decrease in estradiol-induced TFF1 mRNA expression level at 0.25 to 10 uM measured after 24 hrs by RT-PCR analysis. Type of series: cell-based. Particulars: filed as antagonist, dose 0.25-10 µM. Summed up:
(§2)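 MCF-7 cells stimulated with estradiol, then co-incubated 24 h with compound at 0.25, 0.5, 1 and 10 µM. RNA was reverse-transcribed and GREB1 or TFF1 measured by SYBR Green qPCR: 95 °C 10 min, then 40 cycles of 95 °C 5 s, 60 °C 60 s, 95 °C 15 s. Normalised to GAPDH, ΔΔCT method.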

Series [10] concerns the target T1, Estrogen receptor (Homo sapiens). The series is described as follows: Covalent antagonist activity at ERalpha in human MCF7 cells assessed as decrease in estradiol-induced GREB1 mRNA expression level at 0.25 to 10 uM measured after 24 hrs by RT-PCR analysis. Type of series: cell-based. Particulars: filed as antagonist, dose 0.25-10 µM. Summed up: as §2
The target is the same in series [11]. Kind of series: Covalent antagonist activity at ERalpha receptor in human ishikawa cells assessed as suppression of E2-stimulated PGR expression at 0.25 to 10 uM measured after 3 days by RT-PCR analysis. Type of series: cell-based. Particulars: filed as antagonist, dose 0.25-10 µM, time 3.0 day. Summed up:
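Ishikawa cells stimulated with E2 and exposed 3 days to compound at 0.25, 0.5, 1 and 10 µM. PGR mRNA quantified by SYBR Green real-time PCR, normalised to GAPDH, ΔΔCT method.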

In series [12] the test system is MCF7. Kind of series: Downregulation of ERalpha expression in human MCF7 cells at 0.5 uM incubated for 24 hrs by Western blot assay. Type of series: functional, cell-based. In outline: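 MCF-7 cells were kept in phenol red-free DMEM/F12 with 10% serum for 72 h before plating, then treated at 125, 250 and 500 nM for 24 h. Cells were lysed in RIPA buffer, protein was measured by BCA, and equal amounts were run on 10% SDS-PAGE and transferred to PVDF. ERα band intensity was normalized to GAPDH in each repeat.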
Background: In western blotting, separated proteins are transferred to a membrane and probed.

The source made the active and inactive calls. The rule behind the calls is not given here.

In the case of `CN(C)C(=O)/C=C/CN1CC(Oc2ccc(Oc3c(-c4ccc(F)cc4)sc4cc(O)ccc34)cc2)C1`, the figures for the IC50 in series [1], in series [2] and in series [3] were 22.3 µM, 11.2 µM and over 50 µM, respectively.

As for `C=C(C)C(=O)N1CC(Oc2ccc(Oc3c(-c4ccc(F)cc4)sc4cc(O)ccc34)cc2)C1`, the half-inhibitory concentration (IC50) is over 25 µM in series [1], 14.2 µM in series [2] and over 50 µM in [3].

On to `C=CC(=O)N1CC(Oc2ccc(Oc3c(-c4ccc(F)cc4)sc4cc(O)ccc34)cc2)C1`, for which the IC50 in series [1] was 23.5 µM; in [2], 12.3 µM; in [3] it was over 50 µM.

Take `O=C(/C=C/CN1CC(Oc2ccc(Oc3c(-c4ccc(F)cc4)sc4cc(O)ccc34)cc2)C1)N1CCOCC1`: the concentration for half-maximal inhibition (IC50) in [1] is 8.9 µM; in series [2] it was 9.84 µM; in series [3], over 50 µM. Further, the “Ratio IC50” value in series [4] came to 2; in [5], 1.26.

With `CNC(=O)/C=C/CN1CC(Oc2ccc(Oc3c(-c4ccc(F)cc4)sc4cc(O)ccc34)cc2)C1`, the IC50 in series [1] is over 25 µM; in series [2] it was over 25 µM; in series [3], over 50 µM.

Turning to `O=C(c1ccc(F)cc1)C1CCN(CCn2c(=O)[nH]c3ccccc3c2=O)CC1` [KETANSERIN], the half-life in series [6] was determined as 18.8 min. For the same compound, in series [7], the CLint scaled worked out at 132 mL/min/kg.

With `O=C(/C=C/CN1CC(Oc2ccc(Oc3c(-c4ccc(F)cc4)sc4cc(O)ccc34)cc2)C1)N1CCC1`, the IC50 in series [1] is over 25 µM; in series [2] it was 5.45 µM; in series [3] it was over 50 µM.

Turning to `C/C=C/C(=O)NCCOc1ccc(Oc2c(-c3ccc(F)cc3)sc3cc(O)ccc23)cc1`, the IC50 in [1] was 21.7 µM; in series [2], 12.4 µM; in series [3] it was over 50 µM.

`O=C(c1ccc(OCCN2CCCCC2)cc1)c1c(-c2ccc(O)cc2)sc2cc(O)ccc12` [RALOXIFENE]: the IC50 in [1] was 19.9 µM; in [2], 12.4 µM; in series [3], over 50 µM.

For `O=C(/C=C/CNCCOc1ccc(Oc2c(-c3ccc(F)cc3)sc3cc(O)ccc23)cc1)N1CCCCC1`, the IC50 in series [1] was 16.4 µM; in series [2], 8.43 µM; in series [3], over 50 µM.

Consider `O=C(/C=C/CNCCOc1ccc(Oc2c(-c3ccc(F)cc3)sc3cc(O)ccc23)cc1)N1CCOCC1`, for which the results for the IC50 in series [1], in [2] and in series [3] were 8.24 µM, 18.6 µM and over 50 µM, respectively.

In turn, `CC(Cc1cccc(C(F)(F)F)c1)NCCOC(=O)c1ccccc1` (configuration not stated) [BENFLUOREX] had a half-life in series [8] of 28.3 min.

In the case of `C/C=C/C(=O)N1CC(Oc2ccc(Oc3c(-c4ccc(F)cc4)sc4cc(O)ccc34)cc2)C1`, the IC50 is 28 µM in series [1], 9.4 µM in series [2] and over 50 µM in series [3].

Consider `O=C(/C=C/CNCCOc1ccc(Oc2c(-c3ccc(F)cc3)sc3cc(O)ccc23)cc1)N1CCCC1`, for which the figures for the IC50 in series [1], in series [2] and in series [3] were 7.61 µM, 11.2 µM and over 50 µM, respectively.

For the compound `C=CC(=O)NCCOc1ccc(Oc2c(-c3ccc(F)cc3)sc3cc(O)ccc23)cc1`, the IC50 is 23 µM in series [1], over 25 µM in [2] and over 50 µM in series [3].

In the case of `O=C(CCCNCCOc1ccc(Oc2c(-c3ccc(F)cc3)sc3cc(O)ccc23)cc1)N1CCC1`, the IC50 in series [1] was over 25 µM; in [2], over 25 µM; in series [3], over 50 µM. Besides, the inhibition entry in series [9], in series [10] and in series [11] was “Active” each time.

As for `C=C(C)C(=O)NCCOc1ccc(Oc2c(-c3ccc(F)cc3)sc3cc(O)ccc23)cc1`, the IC50 in [1] was over 25 µM; in [2], over 25 µM; in [3], over 50 µM.

For `C[C@]12CC[C@@H]3c4ccc(O)cc4C[C@@H](CCCCCCCCC[S+]([O-])CCCC(F)(F)C(F)(F)F)[C@H]3[C@@H]1CC[C@@H]2O` (some centres not stated), the inhibition entry in series [12] was “inactive”.

For `O=C(/C=C/CN1CC(Oc2ccc(Oc3c(-c4ccc(F)cc4)sc4cc(O)ccc34)cc2)C1)N1CCCC1`, the IC50 was 8.45 µM in [1], 9.15 µM in series [2] and over 50 µM in series [3]. Further, the figures for the “Ratio IC50” value in series [4] and in [5] were 2 and 1.35, respectively.

Take `CN(C)C(=O)/C=C/CNCCOc1ccc(Oc2c(-c3ccc(F)cc3)sc3cc(O)ccc23)cc1`: the concentration for half-maximal inhibition (IC50) in series [1] was 13.8 µM; in series [2] it was 11.9 µM; in series [3] it was over 50 µM.

Turning to `CC/C(=C(\c1ccccc1)c1ccc(OCCN(C)C)cc1)c1ccccc1` [TAMOXIFEN], the results for the concentration for half-maximal inhibition (IC50) in series [2] and in series [3] were 16.8 µM and over 50 µM, respectively.

In the case of `CNC(=O)/C=C/CNCCOc1ccc(Oc2c(-c3ccc(F)cc3)sc3cc(O)ccc23)cc1`, the IC50 in [1] is 16.1 µM; in series [2] it was 15.5 µM; in [3], over 50 µM.

Broadly, the IC50 is the midpoint of a concentration-inhibition curve. A word on the half-life: it is how long it takes for the measured level to halve. As usually defined, the CLint scaled is the capacity of the preparation to metabolise the compound, expressed as a volume cleared per time. The low end stands for greater metabolic stability, the high end for faster metabolism.
